Active and inactive are the calls of the source. No cut-off for these calls is given here.
Experiments:
[1] = target: Free fatty acid receptor 1 (Homo sapiens, UniProt O14842); test: Agonist activity at human GPR40 expressed in CHO cells assessed as calcium flux by FLIPR assay; format: functional, cell-based
[2] = target: T1, Peroxisome proliferator-activated receptor gamma (Homo sapiens) (UniProt P37231); test: Agonist activity at PPARgamma (unknown origin) up to 100 uM
T1 sequence (whole entry): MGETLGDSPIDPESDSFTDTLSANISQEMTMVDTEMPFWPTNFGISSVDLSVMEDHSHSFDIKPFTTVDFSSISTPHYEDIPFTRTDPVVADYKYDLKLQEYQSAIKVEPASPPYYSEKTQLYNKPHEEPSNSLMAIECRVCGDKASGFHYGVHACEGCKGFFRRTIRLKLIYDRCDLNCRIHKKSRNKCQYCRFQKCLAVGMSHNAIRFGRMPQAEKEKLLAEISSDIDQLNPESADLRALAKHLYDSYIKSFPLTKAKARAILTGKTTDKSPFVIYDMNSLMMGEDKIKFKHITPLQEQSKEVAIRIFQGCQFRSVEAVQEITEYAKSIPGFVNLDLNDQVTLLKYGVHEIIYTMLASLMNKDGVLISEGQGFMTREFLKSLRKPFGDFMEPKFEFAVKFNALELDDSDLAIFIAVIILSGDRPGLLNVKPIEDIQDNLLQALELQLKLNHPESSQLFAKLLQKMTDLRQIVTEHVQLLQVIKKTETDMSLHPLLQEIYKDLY

Mus musculus [3] = species: Mus musculus; test: Induction of glucose-stimulated insulin secretion in GPR40 knock out mouse pancreatic islets; format: functional
Mus musculus [4] = species: Mus musculus; test: Induction of glucose-stimulated insulin secretion in wild type mouse pancreatic islets; format: functional
Rattus norvegicus [5] = test: Reduction in glucose excursion in ZDF rat at 0.03 mg/kg, po dosed 30 mins before glucose challenge by OGTT method; format: functional, organism-based; design: dose 0.03 mg/kg
In short: (§1)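 Male Zucker diabetic fatty rats, 9 weeks old, n = 6 per group. Oral dose given 30 min before an oral glucose challenge of 2 g/kg. Plasma glucose and plasma insulin were followed over time after the challenge. Values are reported as mean ± standard error.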

Rattus norvegicus [6] = test: Reduction in glucose excursion in ZDF rat at 0.1 mg/kg, po dosed 30 mins before glucose challenge by OGTT method; format: functional, organism-based; design: dose 0.1 mg/kg; in short: as §1
Rattus norvegicus [7] = test: Increase in plasma insulin level in ZDF rat at 0.1 mg/kg, po dosed 30 mins before glucose challenge by OGTT method; format: functional, organism-based; design: dose 0.1 mg/kg; in short: as §1
Homo sapiens [8] = species: Homo sapiens; test: Selectivity for human GPR40 over adenosine A1 receptor (unknown origin)
Homo sapiens [9] = species: Homo sapiens; test: Selectivity for human GPR40 over adenosine A2A receptor (unknown origin)
Homo sapiens [10] = species: Homo sapiens; test: Selectivity for human GPR40 over adenosine A3 receptor (unknown origin)
Homo sapiens [11] = species: Homo sapiens; test: Selectivity for human GPR40 over adrenergic alpha1A receptor (unknown origin)
Homo sapiens [12] = species: Homo sapiens; test: Selectivity for human GPR40 over adrenergic alpha1B receptor (unknown origin)
Homo sapiens [13] = species: Homo sapiens; test: Selectivity for human GPR40 over adrenergic alpha1D receptor (unknown origin)
Homo sapiens [14] = species: Homo sapiens; test: Selectivity for human GPR40 over adrenergic alpha2A receptor (unknown origin)
Homo sapiens [15] = species: Homo sapiens; test: Selectivity for human GPR40 over adrenergic beta1 receptor (unknown origin)
Homo sapiens [16] = species: Homo sapiens; test: Selectivity for human GPR40 over adrenergic beta2 receptor (unknown origin)
Homo sapiens [17] = species: Homo sapiens; test: Selectivity for human GPR40 over androgen receptor (unknown origin)
Homo sapiens [18] = species: Homo sapiens; test: Selectivity for human GPR40 over bradykinin B1 receptor (unknown origin)
Homo sapiens [19] = species: Homo sapiens; test: Selectivity for human GPR40 over bradykinin B2 receptor (unknown origin)
Homo sapiens [20] = species: Homo sapiens; test: Selectivity for human GPR40 over calcium channel L-type benzothiazepine binding site (unknown origin)
Homo sapiens [21] = species: Homo sapiens; test: Selectivity for human GPR40 over calcium channel L-type dihydropyridine binding site (unknown origin)
Homo sapiens [22] = species: Homo sapiens; test: Selectivity for human GPR40 over dopamine D1 receptor (unknown origin)
Homo sapiens [23] = species: Homo sapiens; test: Selectivity for human GPR40 over dopamine D2S receptor (unknown origin)
Homo sapiens [24] = species: Homo sapiens; test: Selectivity for human GPR40 over dopamine D3 receptor (unknown origin)
Homo sapiens [25] = species: Homo sapiens; test: Selectivity for human GPR40 over dopamine D4.2 receptor (unknown origin)
Homo sapiens [26] = species: Homo sapiens; test: Selectivity for human GPR40 over endothelin ETA receptor (unknown origin)
Homo sapiens [27] = species: Homo sapiens; test: Selectivity for human GPR40 over endothelin ETB receptor (unknown origin)
Homo sapiens [28] = species: Homo sapiens; test: Selectivity for human GPR40 over EGF receptor (unknown origin)
Homo sapiens [29] = species: Homo sapiens; test: Selectivity for human GPR40 over ERalpha (unknown origin)
Homo sapiens [30] = species: Homo sapiens; test: Selectivity for human GPR40 over GPR103 (unknown origin)
Homo sapiens [31] = species: Homo sapiens; test: Selectivity for human GPR40 over central GABAA receptor flunitrazepam binding site (unknown origin)
Homo sapiens [32] = species: Homo sapiens; test: Selectivity for human GPR40 over central GABAA receptor muscimol binding site (unknown origin)
Homo sapiens [33] = species: Homo sapiens; test: Selectivity for human GPR40 over central GABAB1A receptor (unknown origin)
Homo sapiens [34] = species: Homo sapiens; test: Selectivity for human GPR40 over GCR (unknown origin)
Homo sapiens [35] = species: Homo sapiens; test: Selectivity for human GPR40 over kainate receptor (unknown origin)
Homo sapiens [36] = species: Homo sapiens; test: Selectivity for human GPR40 over NMDA receptor glycine binding site (unknown origin)
Homo sapiens [37] = species: Homo sapiens; test: Selectivity for human GPR40 over NMDA receptor phencyclidine binding site (unknown origin)
Homo sapiens [38] = species: Homo sapiens; test: Selectivity for human GPR40 over histamine H1 receptor (unknown origin)
Homo sapiens [39] = species: Homo sapiens; test: Selectivity for human GPR40 over histamine H2 receptor (unknown origin)
Homo sapiens [40] = species: Homo sapiens; test: Selectivity for human GPR40 over histamine H3 receptor (unknown origin)
Homo sapiens [41] = species: Homo sapiens; test: Selectivity for human GPR40 over central imidazoline I2 receptor (unknown origin)
Homo sapiens [42] = species: Homo sapiens; test: Selectivity for human GPR40 over IL1 receptor (unknown origin)
Homo sapiens [43] = species: Homo sapiens; test: Selectivity for human GPR40 over CysLT1 receptor (unknown origin)
Homo sapiens [44] = species: Homo sapiens; test: Selectivity for human GPR40 over MT1 receptor (unknown origin)
Homo sapiens [45] = species: Homo sapiens; test: Selectivity for human GPR40 over muscarinic M1 receptor (unknown origin)
Homo sapiens [46] = species: Homo sapiens; test: Selectivity for human GPR40 over muscarinic M2 receptor (unknown origin)
Homo sapiens [47] = species: Homo sapiens; test: Selectivity for human GPR40 over muscarinic M3 receptor (unknown origin)
Homo sapiens [48] = species: Homo sapiens; test: Selectivity for human GPR40 over neuropeptide YY1 receptor (unknown origin)
Homo sapiens [49] = species: Homo sapiens; test: Selectivity for human GPR40 over neuropeptide YY2 receptor (unknown origin)
Homo sapiens [50] = species: Homo sapiens; test: Selectivity for human GPR40 over nAchR (unknown origin)
Homo sapiens [51] = species: Homo sapiens; test: Selectivity for human GPR40 over nAchR alpha1 bungarotoxin binding site (unknown origin)
Homo sapiens [52] = species: Homo sapiens; test: Selectivity for human GPR40 over delta opioid receptor (unknown origin)
Homo sapiens [53] = species: Homo sapiens; test: Selectivity for human GPR40 over kappa opioid receptor (unknown origin)
Homo sapiens [54] = species: Homo sapiens; test: Selectivity for human GPR40 over mu opioid receptor (unknown origin)
Homo sapiens [55] = species: Homo sapiens; test: Selectivity for human GPR40 over phorbol ester receptor (unknown origin)
Homo sapiens [56] = species: Homo sapiens; test: Selectivity for human GPR40 over PAF receptor (unknown origin)
Homo sapiens [57] = species: Homo sapiens; test: Selectivity for human GPR40 over KATP channel (unknown origin)
Homo sapiens [58] = species: Homo sapiens; test: Selectivity for human GPR40 over human ERG channel
Homo sapiens [59] = species: Homo sapiens; test: Selectivity for human GPR40 over EP4 receptor (unknown origin)
Homo sapiens [60] = species: Homo sapiens; test: Selectivity for human GPR40 over P2X receptor (unknown origin)
Homo sapiens [61] = species: Homo sapiens; test: Selectivity for human GPR40 over P2Y receptor (unknown origin)
Homo sapiens [62] = species: Homo sapiens; test: Selectivity for human GPR40 over rolipram binding receptor (unknown origin)
Homo sapiens [63] = species: Homo sapiens; test: Selectivity for human GPR40 over 5HT1A receptor (unknown origin)
Homo sapiens [64] = species: Homo sapiens; test: Selectivity for human GPR40 over 5HT3 receptor (unknown origin)
Homo sapiens [65] = species: Homo sapiens; test: Selectivity for human GPR40 over sigma-1 receptor (unknown origin)
Homo sapiens [66] = species: Homo sapiens; test: Selectivity for human GPR40 over sigma-2 receptor (unknown origin)
Homo sapiens [67] = species: Homo sapiens; test: Selectivity for human GPR40 over sodium channel site 2 (unknown origin)
Homo sapiens [68] = species: Homo sapiens; test: Selectivity for human GPR40 over NK1 receptor (unknown origin)
Homo sapiens [69] = species: Homo sapiens; test: Selectivity for human GPR40 over thyroid receptor receptor (unknown origin)
Homo sapiens [70] = species: Homo sapiens; test: Selectivity for human GPR40 over DAT (unknown origin)
Homo sapiens [71] = species: Homo sapiens; test: Selectivity for human GPR40 over GABA transporter (unknown origin)
Homo sapiens [72] = species: Homo sapiens; test: Selectivity for human GPR40 over NET (unknown origin)
Homo sapiens [73] = species: Homo sapiens; test: Selectivity for human GPR40 over SERT (unknown origin)

Sequence of Free fatty acid receptor 1 (O14842 whole entry): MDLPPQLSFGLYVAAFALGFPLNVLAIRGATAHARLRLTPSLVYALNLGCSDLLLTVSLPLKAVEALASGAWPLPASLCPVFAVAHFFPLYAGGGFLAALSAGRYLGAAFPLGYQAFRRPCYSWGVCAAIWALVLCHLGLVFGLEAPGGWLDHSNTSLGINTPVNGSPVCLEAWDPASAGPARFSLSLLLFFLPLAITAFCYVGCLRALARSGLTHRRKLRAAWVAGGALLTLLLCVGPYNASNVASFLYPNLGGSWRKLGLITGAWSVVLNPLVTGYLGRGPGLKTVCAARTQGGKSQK

With CCO[C@H](CC(=O)O)c1ccc(O[C@@H]2CCc3c2cccc3C(F)(F)F)cc1 as the molecule, how does the EC50 [1] read?
Its EC50 is 330 nM.

How did the EC50 [1] turn out when CCOC(CC(=O)O)c1ccc(OCc2ccc(Cl)c(Cl)c2)cc1 (racemic) was run?
Its EC50 is 6.2 nM.

With CCO[C@H](CC(=O)O)c1ccc(OCc2ccc(Cl)c(Cl)c2)cc1 as the molecule, how does the EC50 [1] read?
The EC50 was 360 nM.

CCO[C@@H](CC(=O)O)c1ccc(O[C@@H]2CCCc3ccccc32)cc1 was tested. Which EC50 [1] did it give?
Its EC50 is 62 nM.

For CCO[C@@H](CC(=O)O)c1ccc(OC2Cc3ccccc3C2)cc1, which EC50 [1] is on record?
Its EC50 is 83 nM.

What does the source list for CCO[C@@H](CC(=O)O)c1ccc(O[C@@H]2CCc3c2cccc3C(F)(F)F)cc1?
EC50 [1]: 3.7 nM; Activity [2]: inactive; Activity (Mus musculus [3]): inactive; Activity (Mus musculus [4]): Active; Activity (Rattus norvegicus [5]): Active; Activity (Rattus norvegicus [6]): Active; Activity (Rattus norvegicus [7]): Active; Selectivity ratio (Homo sapiens [8]): > 100; Selectivity ratio (Homo sapiens [9]): > 100; Selectivity ratio (Homo sapiens [10]): > 100; Selectivity ratio (Homo sapiens [11]): > 100; Selectivity ratio (Homo sapiens [12]): > 100; Selectivity ratio (Homo sapiens [13]): > 100; Selectivity ratio (Homo sapiens [14]): > 100; Selectivity ratio (Homo sapiens [15]): > 100; Selectivity ratio (Homo sapiens [16]): > 100; Selectivity ratio (Homo sapiens [17]): > 100; Selectivity ratio (Homo sapiens [18]): > 100; Selectivity ratio (Homo sapiens [19]): > 100; Selectivity ratio (Homo sapiens [20]): > 100; Selectivity ratio (Homo sapiens [21]): > 100; Selectivity ratio (Homo sapiens [22]): > 100; Selectivity ratio (Homo sapiens [23]): > 100; Selectivity ratio (Homo sapiens [24]): > 100; Selectivity ratio (Homo sapiens [25]): > 100; Selectivity ratio (Homo sapiens [26]): > 100; Selectivity ratio (Homo sapiens [27]): > 100; Selectivity ratio (Homo sapiens [28]): > 100; Selectivity ratio (Homo sapiens [29]): > 100; Selectivity ratio (Homo sapiens [30]): > 100; Selectivity ratio (Homo sapiens [31]): > 100; Selectivity ratio (Homo sapiens [32]): > 100; Selectivity ratio (Homo sapiens [33]): > 100; Selectivity ratio (Homo sapiens [34]): > 100; Selectivity ratio (Homo sapiens [35]): > 100; Selectivity ratio (Homo sapiens [36]): > 100; Selectivity ratio (Homo sapiens [37]): > 100; Selectivity ratio (Homo sapiens [38]): > 100; Selectivity ratio (Homo sapiens [39]): > 100; Selectivity ratio (Homo sapiens [40]): > 100; Selectivity ratio (Homo sapiens [41]): > 100; Selectivity ratio (Homo sapiens [42]): > 100; Selectivity ratio (Homo sapiens [43]): > 100; Selectivity ratio (Homo sapiens [44]): > 100; Selectivity ratio (Homo sapiens [45]): > 100; Selectivity ratio (Homo sapiens [46]): > 100; Selectivity ratio (Homo sapiens [47]): > 100; Selectivity ratio (Homo sapiens [48]): > 100; Selectivity ratio (Homo sapiens [49]): > 100; Selectivity ratio (Homo sapiens [50]): > 100; Selectivity ratio (Homo sapiens [51]): > 100; Selectivity ratio (Homo sapiens [52]): > 100; Selectivity ratio (Homo sapiens [53]): > 100; Selectivity ratio (Homo sapiens [54]): > 100; Selectivity ratio (Homo sapiens [55]): > 100; Selectivity ratio (Homo sapiens [56]): > 100; Selectivity ratio (Homo sapiens [57]): > 100; Selectivity ratio (Homo sapiens [58]): > 100; Selectivity ratio (Homo sapiens [59]): > 100; Selectivity ratio (Homo sapiens [60]): > 100; Selectivity ratio (Homo sapiens [61]): > 100; Selectivity ratio (Homo sapiens [62]): > 100; Selectivity ratio (Homo sapiens [63]): > 100; Selectivity ratio (Homo sapiens [64]): > 100; Selectivity ratio (Homo sapiens [65]): > 100; Selectivity ratio (Homo sapiens [66]): > 100; Selectivity ratio (Homo sapiens [67]): > 100; Selectivity ratio (Homo sapiens [68]): > 100; Selectivity ratio (Homo sapiens [69]): > 100; Selectivity ratio (Homo sapiens [70]): > 100; Selectivity ratio (Homo sapiens [71]): > 100; Selectivity ratio (Homo sapiens [72]): > 100; Selectivity ratio (Homo sapiens [73]): > 100

CCO[C@@H](CC(=O)O)c1ccc(O[C@H]2CCc3ccccc32)cc1 was tested. Which EC50 [1] did it give?
Its EC50 is 69 nM.

How did the EC50 [1] turn out when CCO[C@H](CC(=O)O)c1ccc(O[C@H]2CCc3c2cccc3C(F)(F)F)cc1 was run?
The EC50 was 2600 nM.

— ChEMBL document CHEMBL3425426, “Discovery of DS-1558: A Potent and Orally Bioavailable GPR40 Agonist” (ACS Med Chem Lett, 2015)
